Experimental data taken from ChEMBL document CHEMBL1921785, “Exploration of in vitro time point quantitative evaluation of newly synthesized benzimidazole and benzothiazole derivatives as potential antibacterial agents” (2011).

Legend:
Type in all cases: functional
Shigella dysenteriae [1] = test: Antibacterial activity against Shigella dysenteriae assessed as zone of growth inhibition at 0.2 mg/ml after 18 to 24 hrs by Kirby-Bauer agar diffusion method; settings: read-out: DIZ
Staphylococcus aureus [2] = test: Antibacterial activity against Staphylococcus aureus MTCC 3160 assessed as zone of growth inhibition at 0.2 mg/ml after 18 to 24 hrs by Kirby-Bauer agar diffusion method; settings: read-out: DIZ
How it was run: (§1)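 Kirby-Bauer disc diffusion on Mueller-Hinton agar, following CLSI 2007 guidelines, with ciprofloxacin as reference drug. Read-out is the diameter of the zone of growth inhibition in mm.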

Vibrio cholerae [3] = test: Antibacterial activity against Vibrio cholerae MTCC 3904 assessed as zone of growth inhibition at 0.2 mg/ml after 18 to 24 hrs by Kirby-Bauer agar diffusion method; settings: read-out: DIZ
Staphylococcus aureus [4] = test: Bactericidal activity against Staphylococcus aureus MTCC 3160 assessed as time required to complete extermination of bacteria at 0.2 mg/mL by time-kill assay
How it was run: (§2)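 Time-kill by pour plate. Overnight 37 °C cultures in Mueller-Hinton broth were dosed at about 0.2 mg/mL and incubated at 37 °C for up to 72 h, with broth replenished every 24 h. Samples were taken over time, serially diluted, and pour-plated on MHA at 37 °C for 18–24 h. Colonies were counted as CFU/ml against untreated culture controls.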

Vibrio cholerae [5] = test: Bactericidal activity against Vibrio cholerae MTCC 3904 assessed as time required to complete extermination of bacteria at 0.2 mg/mL by time-kill assay
Escherichia coli [6] = test: Antibacterial activity against Escherichia coli MTCC 1610 assessed as zone of growth inhibition at 0.2 mg/ml after 18 to 24 hrs by Kirby-Bauer agar diffusion method; settings: read-out: DIZ; how it was run: as §1
Escherichia coli [7] = test: Bactericidal activity against Escherichia coli MTCC 1610 assessed as time required to complete extermination of bacteria at 0.2 mg/mL by time-kill assay; how it was run: as §2
Bacillus cereus [8] = test: Antibacterial activity against Bacillus cereus MTCC 430 assessed as zone of growth inhibition at 0.2 mg/ml after 18 to 24 hrs by Kirby-Bauer agar diffusion method; settings: read-out: DIZ; how it was run: as §1
Bacillus cereus [9] = test: Bactericidal activity against Bacillus cereus MTCC 430 assessed as time required to complete extermination of bacteria at 0.2 mg/mL by time-kill assay; how it was run: as §2
Bacillus cereus [10] = test: Bactericidal activity against Bacillus cereus MTCC 430 assessed as log reduction in bacterial count at 0.2 mg/mL up to 48 hrs by time-kill assay; how it was run: as §2
Shigella dysenteriae [11] = test: Bactericidal activity against Shigella dysenteriae assessed as time required to complete extermination of bacteria at 0.2 mg/mL by time-kill assay
Vibrio cholerae [12] = test: Bactericidal activity against Vibrio cholerae MTCC 3904 assessed as time required to complete extermination of bacteria by time-kill assay
Vibrio cholerae [13] = test: Antibacterial activity against Vibrio cholerae MTCC 3904 assessed as zone of growth inhibition after 18 to 24 hrs by Kirby-Bauer agar diffusion method
Shigella dysenteriae [14] = test: Antibacterial activity against Shigella dysenteriae assessed as zone of growth inhibition at after 18 to 24 hrs by Kirby-Bauer agar diffusion method
Bacillus cereus [15] = test: Antibacterial activity against Bacillus cereus MTCC 430 assessed as zone of growth inhibition after 18 to 24 hrs by Kirby-Bauer agar diffusion method; how it was run: as §1
Shigella dysenteriae [16] = test: Bactericidal activity against Shigella dysenteriae assessed as time required to complete extermination of bacteria by time-kill assay
Bacillus cereus [17] = test: Bactericidal activity against Bacillus cereus MTCC 430 assessed as time required to complete extermination of bacteria by time-kill assay; how it was run: as §2
Staphylococcus aureus [18] = test: Bactericidal activity against Staphylococcus aureus MTCC 3160 assessed as time required to complete extermination of bacteria by time-kill assay; how it was run: as §2

Compound | zone of inhibition at 200 µg/mL (Shigella dysenteriae [1]) | zone of inhibition at 200 µg/mL (Staphylococcus aureus [2]) | zone of inhibition at 200 µg/mL (Vibrio cholerae [3]) | zone of inhibition at 200 µg/mL (Bacillus cereus [8]) | also measured
FC(F)(F)Oc1ccc(Cn2c(-c3ccc(OC(F)(F)F)cc3)nc3ccccc32)cc1 | 11 mm | 10 mm | 23 mm | – | Time (Staphylococcus aureus [4]): <48 h; Time (Vibrio cholerae [5]): <24 h
FC(F)(F)c1ccc(Cn2c(-c3ccc(C(F)(F)F)cc3)nc3ccccc32)cc1 | 19 mm | 22 mm | 13 mm | – | zone of inhibition at 200 µg/mL (Escherichia coli [6]): 22 mm; Time (Escherichia coli [7]): <48 h
C(=C/c1nc2ccccc2n1C/C=C/c1ccccc1)/c1ccccc1 | – | – | 11 mm | 14 mm | –
CN(C)c1ccc(Cn2c(-c3ccc(N(C)C)cc3)nc3ccccc32)cc1 | 16 mm | 11 mm | 17 mm | – | –
Oc1ccc(Cn2c(-c3ccc(O)cc3)nc3ccccc32)cc1 | 11 mm | – | – | – | –
O=[N+]([O-])c1ccc(-c2nc3ccccc3s2)cc1 | 13 mm | – | – | 14 mm | –
Oc1ccc(Br)cc1Cn1c(-c2cc(Br)ccc2O)nc2ccccc21 | – | – | – | 33 mm | zone of inhibition at 200 µg/mL (Escherichia coli [6]): 17 mm; Time (Bacillus cereus [9]): <24 h
Brc1ccc(Cn2c(-c3ccc(Br)cc3)nc3ccccc32)cc1 | 13 mm | – | 16 mm | 15 mm | –
Clc1ccc(Cn2c(-c3ccc(Cl)c(Cl)c3)nc3ccccc32)cc1Cl | 11 mm | – | – | – | –
CCCCCCCn1c(CCCCCC)nc2ccccc21 | 21 mm | 12 mm | 16 mm | 15 mm | –
O=[N+]([O-])c1cccc(Cn2c(-c3cccc([N+](=O)[O-])c3)nc3ccccc32)c1 | – | 10 mm | 13 mm | – | –
COc1ccc(Br)cc1-c1nc2ccccc2s1 | – | 12 mm | 17 mm | 21 mm | –
c1ccc(Cn2c(-c3ccccc3)nc3ccccc32)cc1 | 23 mm | 10 mm | 33 mm | 22 mm | zone of inhibition at 200 µg/mL (Escherichia coli [6]): 19 mm; log reduction in bacterial count (Bacillus cereus [10]): 3; Time (Vibrio cholerae [5]): <24 h
Cc1ccc(Cn2c(-c3ccc(C)cc3)nc3ccccc32)cc1 | 13 mm | 12 mm | 18 mm | – | –
CCc1ccccc1-c1nc2ccccc2s1 | 35 mm | 13 mm | 16 mm | 21 mm | zone of inhibition at 200 µg/mL (Escherichia coli [6]): 11 mm; log reduction in bacterial count (Bacillus cereus [10]): 3; Time (Shigella dysenteriae [11]): 72 h
CC(C)c1ccc(-c2nc3ccccc3s2)cc1 | 15 mm | 13 mm | – | 20 mm | log reduction in bacterial count (Bacillus cereus [10]): 3; Time (Staphylococcus aureus [4]): <48 h
COc1cc(-c2nc3ccccc3s2)cc(OC)c1OC | 23 mm | – | – | – | –
Oc1ccc(-c2nc3ccccc3s2)cc1 | – | – | 18 mm | 19 mm | Time (Bacillus cereus [9]): <24 h
O=C(O)c1cn(C2CC2)c2cc(N3CCNCC3)c(F)cc2c1=O [CIPROFLOXACIN] | – | – | – | – | Time (Vibrio cholerae [12]): 48 h; diameter of the inhibition zone (DIZ) (Vibrio cholerae [13]): 24 mm; diameter of the inhibition zone (DIZ) (Shigella dysenteriae [14]): 14 mm; diameter of the inhibition zone (DIZ) (Bacillus cereus [15]): 14 mm; Time (Shigella dysenteriae [16]): <72 h; Time (Bacillus cereus [17]): 48 h; Time (Staphylococcus aureus [18]): 48 h
CC(C)(C)c1ccc(Cn2c(-c3ccc(C(C)(C)C)cc3)nc3ccccc32)cc1 | 13 mm | – | 21 mm | 12 mm | zone of inhibition at 200 µg/mL (Escherichia coli [6]): 17 mm
c1coc(Cn2c(-c3ccco3)nc3ccccc32)c1 | 12 mm | 10 mm | 13 mm | – | Time (Staphylococcus aureus [4]): <48 h
Fc1ccc(Cn2c(-c3ccc(F)cc3)nc3ccccc32)cc1 | – | 10 mm | – | 18 mm | –
CCOc1cc(Cn2c(-c3ccc(O)c(OCC)c3)nc3ccccc32)ccc1O | – | 23 mm | – | – | zone of inhibition at 200 µg/mL (Escherichia coli [6]): 14 mm; Time (Staphylococcus aureus [4]): <24 h
CCOc1ccc(-c2nc3ccccc3s2)cc1OC | 15 mm | 12 mm | 16 mm | – | –
CCOc1ccc(-c2nc3ccccc3s2)cc1 | 16 mm | 16 mm | 15 mm | 22 mm | zone of inhibition at 200 µg/mL (Escherichia coli [6]): 12 mm; log reduction in bacterial count (Bacillus cereus [10]): 3; Time (Staphylococcus aureus [4]): <48 h
